As usually defined, the IC50 is the concentration that gives 50% inhibition. The term AUC denotes concentration integrated over time. A higher AUC goes with more exposure. What is called bioavailability is dose-corrected exposure relative to a reference, in per cent. High values mean much systemic uptake, low ones little systemic uptake. What is called inhibition is the percentage by which the read-out fell short of the control. Read a low inhibition as a response near the control. Broadly, the Cmax is the peak of the concentration-time curve. Usually half-life stands for how long it takes for the measured level to halve. Low values mean fast loss, high ones slow loss. By clearance is commonly meant the rate of elimination divided by the concentration. Lower therefore signals inefficient removal. In general, Papp A→B refers to the apparent permeability from the apical to the basolateral side of a cell layer. Higher therefore signals ready permeation.

16 molecules from ChEMBL document CHEMBL2086331, “Novel triazolopyridylbenzamides as potent and selective p38α inhibitors” (Bioorg Med Chem Lett, 2012) can be followed below.

For one series, the system named is Blood. As to the kind of experiment: Inhibition of LPS-induced TNFalpha production in human whole blood. In kind it is functional, tissue-based.
Series [1] is described as follows: AUC in Wistar rat at 1 mg/kg, iv. In kind it is ADME, organism-based. Details: dose 1 mg/kg, route intravenous; call rule not given here. To be noted: plasma. An outline of the steps:
(§1)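 Wistar rats, single dose either iv 1 mg/kg in 40% PEG + 0.4% HCl 1 N, or oral 10 mg/kg in 0.5% methylcellulose + 0.1% Tween 80; plasma PK parameters reported as mean values (n = 2).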

Series [2] in a line: Oral bioavailability in Wistar rat at 10 mg/kg. In kind it is ADME, organism-based. Conditions: in vivo. In short, it runs like this: as §1
The nature of series [3]: Passive permeability from basolateral to apical side in human Caco2 cells at 12.5 uM. The format is ADME, cell-based. To be noted: Caco-2, read-out: permeability. An outline of the steps: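 Caco-2 monolayer, test compound 12.5 µM; passive apparent permeability measured in both AB and BA directions, reported in 10^-6 cm/s.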
(In general: Passage across Caco-2 layers is used to estimate intestinal permeability.)

A short description of series [4]: Protein binding in rat plasma. The format is ADME, cell-free. To be noted: read-out: PPB (converted).
The nature of series [5]: Protein binding in human plasma. To be noted: read-out: PPB (converted). The format is ADME, cell-free.
Series [6] deals with CHO. As to the kind of experiment: Toxicity against CHO cells. To be noted: chinese hamster. The format is cell-based, Cricetulus griseus.
The target of another series is Cytochrome P450 2C9 (Homo sapiens, UniProt P11712). As to the kind of experiment: Inhibition of CYP2C9 at < 25 uM. The format is ADME.
Series [7] has as its target RAF proto-oncogene serine/threonine-protein kinase (Homo sapiens, UniProt P04049). As to the kind of experiment: Inhibition of c-Raf at 10 uM. An outline of the steps:
(§2)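 Upstate 55-kinase panel; single inhibitor concentration 10 µM, duplicate wells, ATP at the Km of each kinase.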

The next series has as its target Cytochrome P450 3A4 (Homo sapiens, UniProt P08684). As to the kind of experiment: Inhibition of CYP3A4 at < 25 uM. The format is ADME.
The target of another series is T1, Cytochrome P450 1A2 (Homo sapiens, UniProt P05177).
T1 sequence (P05177 whole entry): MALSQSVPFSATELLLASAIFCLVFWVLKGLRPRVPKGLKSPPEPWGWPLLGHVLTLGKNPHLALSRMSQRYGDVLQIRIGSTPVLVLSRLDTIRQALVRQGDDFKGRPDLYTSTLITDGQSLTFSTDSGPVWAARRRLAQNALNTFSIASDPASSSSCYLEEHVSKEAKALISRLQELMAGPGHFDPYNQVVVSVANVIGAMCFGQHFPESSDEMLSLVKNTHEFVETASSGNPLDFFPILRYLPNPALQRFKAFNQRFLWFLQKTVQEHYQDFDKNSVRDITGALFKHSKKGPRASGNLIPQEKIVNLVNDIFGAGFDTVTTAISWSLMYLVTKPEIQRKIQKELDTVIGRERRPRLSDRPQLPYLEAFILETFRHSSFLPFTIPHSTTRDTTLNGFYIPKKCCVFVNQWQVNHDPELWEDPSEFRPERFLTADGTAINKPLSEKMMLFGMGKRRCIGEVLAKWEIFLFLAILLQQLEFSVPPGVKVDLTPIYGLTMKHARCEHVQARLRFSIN
As to the kind of experiment: Inhibition of CYP1A2 at < 25 uM. The format is ADME.

In series [8] the test system is CHO. As to the kind of experiment: Cytotoxicity against CHO cells. The format is cell-based. Conditions: Cricetulus griseus.
The target in series [9] is Proto-oncogene tyrosine-protein kinase receptor Ret (Homo sapiens, UniProt P07949). As to the kind of experiment: Inhibition of RET at 10 uM. In short, it runs like this: as §2
Series [10] can be described thus: Volume of distribution at steady state in Wistar rat at 1 mg/kg, iv. The format is ADME, organism-based. More on the design: dose 1 mg/kg, route intravenous. To be noted: in vivo, read-out: Vdss. In short, it runs like this:
as §1

A short description of series [11]: Stability in human hepatic microsomes assessed as compound turnover at 5 uM incubated for 30 mins in presence of NADPH. To be noted: liver microsomes, read-out: Drug degradation. In kind it is ADME. An outline of the steps:
(§3)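 Rat or human hepatic microsomes (1 mg/mL) with NADPH, test compound 5 µM, 30 min at 37 °C; readout is % turnover of parent.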

Series [12] can be described thus: Cmax in Wistar rat at 10 mg/kg, po. In kind it is ADME, organism-based. Details: dose 10 mg/kg, route oral. Conditions: in vivo. In short, it runs like this: as §1
Series [13] in a line: Half life in beagle dog at 1 mg/kg, iv. The format is ADME, organism-based, Canis lupus familiaris. More on the design: dose 1 mg/kg, route intravenous. Conditions: in vivo. In short, it runs like this: (§4)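 Beagle dogs dosed 1 mg/kg iv or 1 mg/kg po; pharmacokinetic parameters reported as mean values of n = 2 animals.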
A short description of series [14]: AUC in Wistar rat at 10 mg/kg, po. The format is ADME, organism-based. Details: dose 10 mg/kg, route oral. Conditions: plasma. An outline of the steps: as §1
Series [15] can be described thus: Stability in rat hepatic microsomes assessed as compound turnover at 5 uM incubated for 30 mins in presence of NADPH. In kind it is ADME. To be noted: liver microsomes, read-out: Drug degradation. In short, it runs like this: as §3
In general terms: Microsomes from liver hold many membrane-bound enzymes, among them those of drug oxidation.

Series [16] is described as follows: Volume of distribution at steady state in beagle dog at 1 mg/kg, iv. The format is ADME, organism-based, Canis lupus familiaris. To be noted: in vivo, read-out: Vdss. More on the design: dose 1 mg/kg, route intravenous. In short, it runs like this: as §4
Series [17] is described as follows: Half life in Wistar rat at 1 mg/kg, iv. The format is ADME, organism-based. To be noted: in vivo. More on the design: dose 1 mg/kg, route intravenous. An outline of the steps: as §1
Series [18] can be described thus: Clearance in Wistar rat at 1 mg/kg, iv. In kind it is ADME, organism-based. Details: dose 1 mg/kg, route intravenous. To be noted: in vivo. An outline of the steps: as §1
Series [19] in a line: AUC in beagle dog at 1 mg/kg, iv. The format is ADME, organism-based, Canis lupus familiaris. More on the design: dose 1 mg/kg, route intravenous. Conditions: plasma. In short, it runs like this:
as §4

In another series the target is Cytochrome P450 2C19 (Homo sapiens, UniProt P33261). As to the kind of experiment: Inhibition of CYP2C19 at < 25 uM. In kind it is ADME.
The nature of series [20]: Clearance in beagle dog at 1 mg/kg, iv. In kind it is ADME, organism-based, Canis lupus familiaris. To be noted: in vivo. More on the design: dose 1 mg/kg, route intravenous. An outline of the steps:
as §4

Another series has as its target Cytochrome P450 2D6 (Homo sapiens, UniProt P10635). As to the kind of experiment: Inhibition of CYP2D6 at < 25 uM. The format is ADME.
A short description of a further series: in vitro. To be noted: human, Caco-2.

Bounds are passed on as bounds.

Cytochrome P450 2C19, sequence (P33261 whole entry): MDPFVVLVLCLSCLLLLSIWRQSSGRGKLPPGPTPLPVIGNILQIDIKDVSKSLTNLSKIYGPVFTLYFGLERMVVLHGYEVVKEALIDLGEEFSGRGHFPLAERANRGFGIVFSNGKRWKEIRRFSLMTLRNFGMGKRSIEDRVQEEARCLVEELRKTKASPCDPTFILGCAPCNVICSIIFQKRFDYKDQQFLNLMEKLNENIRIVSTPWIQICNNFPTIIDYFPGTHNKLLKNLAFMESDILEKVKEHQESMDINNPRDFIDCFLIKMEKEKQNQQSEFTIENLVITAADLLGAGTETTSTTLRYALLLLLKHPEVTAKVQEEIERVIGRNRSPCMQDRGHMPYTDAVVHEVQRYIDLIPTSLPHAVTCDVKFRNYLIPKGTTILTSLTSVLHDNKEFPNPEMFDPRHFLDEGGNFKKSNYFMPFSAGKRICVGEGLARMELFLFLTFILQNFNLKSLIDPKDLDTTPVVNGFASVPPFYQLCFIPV
Proto-oncogene tyrosine-protein kinase receptor Ret, sequence (P07949 whole entry): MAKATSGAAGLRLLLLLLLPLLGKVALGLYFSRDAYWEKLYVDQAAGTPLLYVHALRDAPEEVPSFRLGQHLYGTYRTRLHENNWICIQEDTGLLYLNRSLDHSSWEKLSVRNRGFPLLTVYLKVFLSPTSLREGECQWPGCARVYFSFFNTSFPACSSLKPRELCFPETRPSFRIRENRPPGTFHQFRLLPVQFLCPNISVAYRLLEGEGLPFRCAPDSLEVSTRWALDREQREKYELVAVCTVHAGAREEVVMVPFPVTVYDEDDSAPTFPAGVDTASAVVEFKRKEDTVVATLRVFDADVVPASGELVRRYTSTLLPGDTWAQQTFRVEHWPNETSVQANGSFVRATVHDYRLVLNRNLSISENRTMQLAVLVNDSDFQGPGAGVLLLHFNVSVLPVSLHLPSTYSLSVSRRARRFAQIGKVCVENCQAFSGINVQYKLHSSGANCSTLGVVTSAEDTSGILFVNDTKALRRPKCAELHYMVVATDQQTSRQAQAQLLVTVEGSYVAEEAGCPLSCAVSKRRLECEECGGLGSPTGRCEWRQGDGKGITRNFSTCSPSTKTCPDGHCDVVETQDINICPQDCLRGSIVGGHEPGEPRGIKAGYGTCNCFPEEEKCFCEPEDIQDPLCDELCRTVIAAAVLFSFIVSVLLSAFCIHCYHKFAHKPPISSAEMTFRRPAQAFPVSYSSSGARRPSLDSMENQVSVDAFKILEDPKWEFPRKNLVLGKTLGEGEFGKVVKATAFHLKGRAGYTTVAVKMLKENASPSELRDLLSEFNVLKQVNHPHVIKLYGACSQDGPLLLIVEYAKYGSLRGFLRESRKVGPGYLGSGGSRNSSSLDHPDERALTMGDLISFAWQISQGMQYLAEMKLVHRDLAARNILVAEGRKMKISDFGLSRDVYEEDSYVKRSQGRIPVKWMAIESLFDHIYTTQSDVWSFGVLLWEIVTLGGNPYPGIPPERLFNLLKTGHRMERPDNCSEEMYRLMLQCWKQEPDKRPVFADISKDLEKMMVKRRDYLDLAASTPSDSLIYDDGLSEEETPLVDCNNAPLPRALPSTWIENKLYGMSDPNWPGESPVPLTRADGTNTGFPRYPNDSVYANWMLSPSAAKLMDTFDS
Cytochrome P450 2D6, sequence (P10635 whole entry): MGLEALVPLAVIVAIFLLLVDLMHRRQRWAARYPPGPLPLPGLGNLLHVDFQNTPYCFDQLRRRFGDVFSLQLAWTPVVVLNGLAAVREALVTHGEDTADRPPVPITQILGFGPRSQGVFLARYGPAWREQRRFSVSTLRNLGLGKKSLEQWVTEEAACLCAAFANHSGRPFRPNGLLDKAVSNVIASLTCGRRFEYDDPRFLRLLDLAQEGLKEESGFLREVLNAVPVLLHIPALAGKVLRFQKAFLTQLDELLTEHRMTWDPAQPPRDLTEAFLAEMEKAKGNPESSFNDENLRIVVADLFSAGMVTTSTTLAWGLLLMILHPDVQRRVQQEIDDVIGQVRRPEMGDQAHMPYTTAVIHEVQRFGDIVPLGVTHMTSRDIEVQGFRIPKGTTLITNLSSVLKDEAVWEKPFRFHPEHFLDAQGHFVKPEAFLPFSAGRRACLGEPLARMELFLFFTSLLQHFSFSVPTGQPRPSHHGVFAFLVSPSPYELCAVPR
Cytochrome P450 3A4, sequence (P08684 whole entry): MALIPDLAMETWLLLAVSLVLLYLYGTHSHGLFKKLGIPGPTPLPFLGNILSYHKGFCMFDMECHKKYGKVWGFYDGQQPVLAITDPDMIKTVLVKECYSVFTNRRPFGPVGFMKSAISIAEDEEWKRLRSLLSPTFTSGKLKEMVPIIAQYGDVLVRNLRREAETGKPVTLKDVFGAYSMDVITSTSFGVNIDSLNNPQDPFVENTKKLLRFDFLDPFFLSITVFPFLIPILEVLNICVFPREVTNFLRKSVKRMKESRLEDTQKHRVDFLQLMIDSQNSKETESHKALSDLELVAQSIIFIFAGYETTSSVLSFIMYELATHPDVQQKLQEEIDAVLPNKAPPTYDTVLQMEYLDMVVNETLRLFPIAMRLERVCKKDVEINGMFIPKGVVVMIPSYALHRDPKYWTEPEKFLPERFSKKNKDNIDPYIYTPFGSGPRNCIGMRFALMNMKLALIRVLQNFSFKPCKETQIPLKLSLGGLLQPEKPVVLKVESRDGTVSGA
Cytochrome P450 2C9, sequence (P11712 whole entry): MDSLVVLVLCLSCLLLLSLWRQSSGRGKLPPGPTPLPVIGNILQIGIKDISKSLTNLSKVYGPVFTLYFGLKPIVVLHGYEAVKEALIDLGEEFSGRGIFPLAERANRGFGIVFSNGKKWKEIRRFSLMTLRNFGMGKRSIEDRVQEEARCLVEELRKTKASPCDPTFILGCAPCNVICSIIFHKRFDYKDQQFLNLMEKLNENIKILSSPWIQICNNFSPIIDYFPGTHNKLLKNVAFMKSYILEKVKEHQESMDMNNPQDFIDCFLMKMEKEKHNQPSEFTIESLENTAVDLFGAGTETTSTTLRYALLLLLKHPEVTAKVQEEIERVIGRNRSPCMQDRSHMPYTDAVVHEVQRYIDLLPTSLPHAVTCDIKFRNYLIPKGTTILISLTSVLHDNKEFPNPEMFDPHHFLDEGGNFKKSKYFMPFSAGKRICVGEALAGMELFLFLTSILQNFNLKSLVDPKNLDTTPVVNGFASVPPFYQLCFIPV
RAF proto-oncogene serine/threonine-protein kinase, sequence (P04049 whole entry): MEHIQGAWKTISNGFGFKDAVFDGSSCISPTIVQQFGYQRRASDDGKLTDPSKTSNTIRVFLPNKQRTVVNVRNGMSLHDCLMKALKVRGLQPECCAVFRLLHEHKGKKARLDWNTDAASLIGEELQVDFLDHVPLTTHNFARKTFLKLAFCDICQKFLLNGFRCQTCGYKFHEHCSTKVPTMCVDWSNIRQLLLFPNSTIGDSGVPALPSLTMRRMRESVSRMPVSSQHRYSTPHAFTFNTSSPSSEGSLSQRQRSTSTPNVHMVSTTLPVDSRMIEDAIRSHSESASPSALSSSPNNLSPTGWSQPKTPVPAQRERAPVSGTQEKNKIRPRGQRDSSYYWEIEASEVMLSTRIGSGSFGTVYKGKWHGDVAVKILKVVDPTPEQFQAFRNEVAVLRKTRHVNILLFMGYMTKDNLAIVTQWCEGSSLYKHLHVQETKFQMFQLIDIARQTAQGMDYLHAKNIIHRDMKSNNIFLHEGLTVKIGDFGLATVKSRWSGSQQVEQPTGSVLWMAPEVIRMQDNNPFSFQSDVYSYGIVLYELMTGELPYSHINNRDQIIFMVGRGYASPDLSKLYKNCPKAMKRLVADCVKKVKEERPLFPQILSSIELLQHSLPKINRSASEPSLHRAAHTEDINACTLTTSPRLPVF

`Cc1ccc(C(=O)NC2CC2)cc1-c1ccn2c(C3CC3)nnc2c1` registered an IC50 with Blood of 0.025 µM.
Same read-out and setting: to `Cc1c(F)cc(C(=O)NC2CC2)cc1-c1ccn2c(C(C)(C)O)nnc2c1` belongs 0.105 µM; to `Cc1ccc(C(=O)NC2CC2)cc1-c1ccn2c(C3CCOCC3)nnc2c1`, 0.667 µM.
Molecule `Cc1c(F)cc(C(=O)NC2CC2)cc1-c1ccn2c(-c3ccncc3Cl)nnc2c1` showed an IC50 in the series with Blood of 0.084 µM.
As to `Cc1c(F)cc(C(=O)NC2CC2)cc1-c1ccn2c(C(N)=O)nnc2c1`, the IC50 with Blood was found to be 1.84 µM.
On to `Cc1ccc(C(=O)NC2CC2)cc1-c1ccn2c(C3CCC3)nnc2c1`, for which it took 0.67 µM to reach half-maximal inhibition with Blood (IC50).
The same measure, in the same setting: to `Cc1c(F)cc(C(=O)NC2CC2)cc1-c1c(F)cn2c(C(C)(C)N(C)C)nnc2c1F` belongs 0.124 µM.
`COC(C)(C)c1nnc2cc(-c3cc(C(=O)NC4CC4)cc(F)c3C)ccn12`: inhibition with Blood was half-maximal at 0.278 µM (IC50).
Consider `COC(C)c1nnc2cc(-c3cc(C(=O)NC4CC4)ccc3C)ccn12` (configuration not stated), for which the IC50 in the series with Blood worked out at 1.06 µM.
Turning to `COC(C)c1nnc2cc(-c3cc(C(=O)NC4CC4)cc(F)c3C)ccn12` (configuration not stated), half-maximal inhibition in the series with Blood (IC50) required 0.257 µM.
As to `Cc1c(F)cc(C(=O)NC2CC2)cc1-c1ccn2c(C(C)(C)NS(C)(=O)=O)nnc2c1`, the IC50 in the series on Blood was 1.11 µM.
Take `Cc1ccc(C(=O)NC2CC2)cc1-c1ccn2c(-c3ccccc3Cl)nnc2c1`: in the series on Blood, the IC50 worked out at 0.02 µM.
The same measure, in the same setting: the value for `Cc1c(F)cc(C(=O)NC2CC2)cc1-c1c(F)cn2c(C3CC3)nnc2c1F` was 1.47 µM.
For the molecule `Cc1c(F)cc(C(=O)NC2CC2)cc1-c1ccn2c(C(C)(C)C)nnc2c1`, the AUC in series [1] stood at 2670 ng·h/mL; in series [14], 17800 ng·h/mL; in series [19], 2770 ng·h/mL. This molecule also yielded a bioavailability in series [2] of 66%. For the same molecule, the Papp B→A at 12.5 µM in series [3] was found to be 23 ×10⁻⁶ cm/s. Further, the IC50 is 0.048 µM in the series on Blood and 107 µM in the series on CHO [8]. The fraction unbound in series [4] is 0.21; in series [5], 0.16. In addition, in the series on CHO [6], the Activity entry was “Non-toxic”. The “inhibition (INH)” value against Cytochrome P450 2C9, on Cytochrome P450 3A4, against Cytochrome P450 1A2, on Cytochrome P450 2C19 and on Cytochrome P450 2D6 was “Not Active” each time. In addition, the inhibition in [7] and in series [9] was 66% in each case. The results for the Vd in [10] and in series [16] were 1.3 L/kg and 1.6 L/kg, respectively. Besides, the metabolised at 0.5 h, 5 µM in [11] and in series [15] was less than 5% each time. This molecule returned a Cmax in series [12] of 2580 ng/mL. The results for the half-life in [13] and in [17] were 3.5 h and 3.8 h, respectively. The clearance in [18] came to 6.5 mL/min/kg; in series [20], 6.2 mL/min/kg. The molecule also showed a Papp A→B at 12.5 µM in “in vitro” of 27 ×10⁻⁶ cm/s.
Turning to `Cc1c(F)cc(C(=O)NC2CC2)cc1-c1ccn2c(C3CC3)nnc2c1`, the IC50 in the series with Blood stood at 0.213 µM.
In the case of `Cc1ccc(C(=O)NC2CC2)cc1-c1c(F)cn2c(C(C)(C)C)nnc2c1F`, the IC50 in the series on Blood amounted to 0.516 µM.
